Test results published in PMC12265513 (bioRxiv, 2025).
Peptide text beside a SMILES is read from it. * marks the point of attachment. FITC = O=C1OC2(c3ccc(O)cc3Oc3cc(O)ccc32)c2ccc(NC(=S)*)cc21; Ahx = NCCCCCC(=O)O

How the values were obtained:
[1] = target: GST-fused construct of the NEDD9-SH3 domain (Homo sapiens, UniProt Q14511); assay: Fluorescence polarization, direct binding of FITC-labeled pep01 probe
NEDD9 = NEDD9 immunoblot in HPAECs; assay type: cell-based, human; conditions: 50-200 μM for 30-120 min, basal conditions, vs vehicle, n=3
Summary of the method: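 Confluent HPAECs in EBM-2 medium received test compound from a 10 mM DMSO stock, with DMSO as vehicle, for 30, 60 or 120 min. Lysates were immunoblotted with anti-NEDD9 (1:1000) overnight at 4°C, then peroxidase secondary and ECL detection.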

NEDD9-SMAD3 complex = NEDD9-SMAD3 complex formation; assay type: cell-based, human; conditions: H2O2 (500 μM) for 20 min, n=3
Summary of the method: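 HPAECs were treated with 500 μM H2O2 for 20 min with or without test compound. The complex was measured two ways. One was anti-NEDD9 immunoprecipitation followed by anti-SMAD3 immunoblot. The other was proximity ligation with mouse anti-NEDD9 and rabbit anti-SMAD3, normalised to total NEDD9 expression. n=3.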

HPAECs = assay: Anti-collagen III immunofluorescence in HPAECs; assay type: cell-based, human; conditions: 24 hr, n=3
Summary of the method: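 HPAECs grown on glass chamber slides were exposed to test compound for 24 hr. They were then fixed in 4% formalin in PBS and blocked with 10% goat albumin in PBS for 1 hr at room temperature. Primary antibody (1:100) was applied overnight at 4°C. Collagen III deposition and NEDD9-positive cells were scored by immunofluorescence.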

NEDD9-SH3 (1-64) = assay: Intact protein mass spectrometry, covalent modification of the SH3 domain; assay type: binding; conditions: intact MS and 2-D NMR
Summary of the method: (§1)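 Dual screen: NEDD9-SH3 (1-64) and BRAF-RBD, each at 1 μM, were mixed in one reaction with 100 μM covalent fragment. Controls were 100 μM iodoacetamide or 1% DMSO. Buffer was 50 mM HEPES pH 7.4, 100 mM NaCl, 4 h at 21°C. Reactions were quenched to 0.2% formic acid and read by RapidFire QTOF MS. Hits formed a single adduct on NEDD9-SH3 at least two-fold greater than on BRAF-RBD.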

BRAF-RBD = assay: Intact MS counter screen; assay type: binding; conditions: deconvoluted MS
Summary of the method: as §1

`C[C@H](NC(=O)[C@H](CCC(=O)O)NC(=O)[C@H](CC(=O)O)NC(=O)CCCCCNC(=S)Nc1ccc2c(c1)C(=O)OC21c2ccc(O)cc2Oc2cc(O)ccc21)C(=O)N1CCC[C@H]1C(=O)N1CCC[C@H]1C(=O)N[C@@H](CCCCN)C(=O)N1CCC[C@H]1C(=O)N[C@@H](CO)C(=O)N[C@@H](CCCNC(=N)N)C(=O)N1CCC[C@H]1C(=O)NCC(=O)N[C@@H](Cc1ccc(O)cc1)C(=O)N1CCC[C@H]1C(=O)N[C@@H](CO)C(N)=O` [FITCylated pep01] ({FITC-Ahx}-DEAPPKPSRPGYPS-NH2) gave a Kd [1] of 4 µM.
For `C=CC(=O)Nc1cc(C(F)(F)F)cc(C(F)(F)F)c1` [Fragment 1, N-[3,5-Bis(trifluoromethyl)phenyl] acrylamide], the “NEDD9 protein quantity by immunoblot” value (NEDD9) was “decreased NEDD9 protein quantity”, the NEDD9-SMAD3 complex formation (NEDD9-SMAD3 complex) was “restored NEDD9-SMAD3 complex formation” and the “fibrosis in cellulo by anti-collagen III immunofluorescence” value (HPAECs) was “decreased fibrosis”.
For `C[C@@H]1CCN(C(=O)CCl)[C@@H](C(N)=O)C1` [Fragment 2, (2R,4R)-1-(2-chloroacetyl)-4-methylpiperridine-2-carboxamide], the “adduct formation to NEDD9-SH3” value (NEDD9-SH3 (1-64)) was “dose- and time-dependent increase in adduct formation” and the BRAF-RBD modification (BRAF-RBD) was “did not show BRAF-RBD modification”.
